Reference: ChEMBL document CHEMBL5678805, “Intermittent administration of MEK inhibitor GDC-0973 plus PI3K inhibitor GDC-0941 triggers robust apoptosis and tumor growth inhibition” (Cancer Res, 2012)
pIC50: −log10 of the molar value. Activity calls are given as the source filed them. The rule behind the calls is not given here.

Key:
[1] = target: ALK tyrosine kinase receptor (Homo sapiens, UniProt Q9UM73); test: Inhibition of ALK (unknown origin)
[2] = target: Mitogen-activated protein kinase kinase kinase 5 (Homo sapiens, UniProt Q99683); test: Inhibition of ASK1 (unknown origin)
Sequence of Mitogen-activated protein kinase kinase kinase 5 (Q99683 whole entry): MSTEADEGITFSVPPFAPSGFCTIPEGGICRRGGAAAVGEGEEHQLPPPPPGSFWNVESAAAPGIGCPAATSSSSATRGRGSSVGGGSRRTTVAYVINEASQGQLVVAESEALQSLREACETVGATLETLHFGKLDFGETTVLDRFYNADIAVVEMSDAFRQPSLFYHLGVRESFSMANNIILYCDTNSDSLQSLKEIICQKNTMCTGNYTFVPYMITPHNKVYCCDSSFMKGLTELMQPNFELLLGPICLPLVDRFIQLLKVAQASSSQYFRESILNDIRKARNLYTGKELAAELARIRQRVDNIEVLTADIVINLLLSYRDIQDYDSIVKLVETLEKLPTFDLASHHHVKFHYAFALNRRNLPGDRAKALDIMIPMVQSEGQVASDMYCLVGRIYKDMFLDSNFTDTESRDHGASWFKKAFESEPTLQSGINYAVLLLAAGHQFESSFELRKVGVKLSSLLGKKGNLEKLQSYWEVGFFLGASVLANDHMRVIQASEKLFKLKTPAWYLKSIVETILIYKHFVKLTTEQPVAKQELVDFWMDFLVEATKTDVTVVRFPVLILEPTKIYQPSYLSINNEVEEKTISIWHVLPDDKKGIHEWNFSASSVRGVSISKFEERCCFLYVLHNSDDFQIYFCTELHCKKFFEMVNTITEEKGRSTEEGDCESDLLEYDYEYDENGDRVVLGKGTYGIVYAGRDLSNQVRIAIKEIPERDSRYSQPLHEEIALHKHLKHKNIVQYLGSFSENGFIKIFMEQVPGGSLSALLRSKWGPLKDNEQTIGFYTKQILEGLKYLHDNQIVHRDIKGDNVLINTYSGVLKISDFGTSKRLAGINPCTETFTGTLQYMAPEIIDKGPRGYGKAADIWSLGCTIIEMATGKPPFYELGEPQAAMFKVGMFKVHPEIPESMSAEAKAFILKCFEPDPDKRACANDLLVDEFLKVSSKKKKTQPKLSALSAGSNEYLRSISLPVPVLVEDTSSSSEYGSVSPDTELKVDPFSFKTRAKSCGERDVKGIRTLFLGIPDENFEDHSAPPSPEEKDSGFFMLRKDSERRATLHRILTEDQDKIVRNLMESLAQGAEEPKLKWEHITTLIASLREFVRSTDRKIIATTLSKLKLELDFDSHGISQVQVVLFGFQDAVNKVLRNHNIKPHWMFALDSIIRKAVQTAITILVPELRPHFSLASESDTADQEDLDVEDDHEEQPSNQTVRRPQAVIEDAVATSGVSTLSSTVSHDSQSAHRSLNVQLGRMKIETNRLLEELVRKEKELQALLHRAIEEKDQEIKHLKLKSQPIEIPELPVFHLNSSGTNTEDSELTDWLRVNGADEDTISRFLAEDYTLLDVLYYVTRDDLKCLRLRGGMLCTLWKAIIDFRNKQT

[3] = target: Aurora kinase A (Homo sapiens, UniProt O14965); test: Inhibition of AuroraA (unknown origin)
[4] = target: RAF proto-oncogene serine/threonine-protein kinase (Homo sapiens, UniProt P04049); test: Inhibition of cRAF (unknown origin)
Sequence of RAF proto-oncogene serine/threonine-protein kinase (P04049 whole entry): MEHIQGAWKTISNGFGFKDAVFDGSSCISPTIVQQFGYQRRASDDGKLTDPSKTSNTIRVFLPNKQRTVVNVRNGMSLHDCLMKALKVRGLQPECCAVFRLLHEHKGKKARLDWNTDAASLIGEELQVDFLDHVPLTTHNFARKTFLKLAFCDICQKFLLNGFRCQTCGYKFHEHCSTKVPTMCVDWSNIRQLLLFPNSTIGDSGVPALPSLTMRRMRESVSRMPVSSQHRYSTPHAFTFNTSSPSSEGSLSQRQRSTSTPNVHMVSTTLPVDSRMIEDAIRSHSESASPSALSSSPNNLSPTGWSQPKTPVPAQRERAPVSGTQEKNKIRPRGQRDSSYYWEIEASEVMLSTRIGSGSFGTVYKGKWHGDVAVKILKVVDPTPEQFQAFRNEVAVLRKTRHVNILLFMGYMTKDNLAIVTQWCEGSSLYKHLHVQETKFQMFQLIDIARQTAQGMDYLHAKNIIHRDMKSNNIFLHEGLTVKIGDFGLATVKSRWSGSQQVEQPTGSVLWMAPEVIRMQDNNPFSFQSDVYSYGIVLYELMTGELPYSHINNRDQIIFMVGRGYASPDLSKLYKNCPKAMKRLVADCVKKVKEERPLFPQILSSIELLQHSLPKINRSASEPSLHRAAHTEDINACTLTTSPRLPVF

[5] = target: Ephrin type-A receptor 2 (Homo sapiens, UniProt P29317); test: Inhibition of EphA2 (unknown origin)
[6] = target: Focal adhesion kinase 1 (Homo sapiens, UniProt Q05397); test: Inhibition of FAK (unknown origin)
[7] = target: Beta-adrenergic receptor kinase 1 (Homo sapiens, UniProt P25098); test: Inhibition of GRK2 (unknown origin)
Sequence of Beta-adrenergic receptor kinase 1 (P25098 whole entry): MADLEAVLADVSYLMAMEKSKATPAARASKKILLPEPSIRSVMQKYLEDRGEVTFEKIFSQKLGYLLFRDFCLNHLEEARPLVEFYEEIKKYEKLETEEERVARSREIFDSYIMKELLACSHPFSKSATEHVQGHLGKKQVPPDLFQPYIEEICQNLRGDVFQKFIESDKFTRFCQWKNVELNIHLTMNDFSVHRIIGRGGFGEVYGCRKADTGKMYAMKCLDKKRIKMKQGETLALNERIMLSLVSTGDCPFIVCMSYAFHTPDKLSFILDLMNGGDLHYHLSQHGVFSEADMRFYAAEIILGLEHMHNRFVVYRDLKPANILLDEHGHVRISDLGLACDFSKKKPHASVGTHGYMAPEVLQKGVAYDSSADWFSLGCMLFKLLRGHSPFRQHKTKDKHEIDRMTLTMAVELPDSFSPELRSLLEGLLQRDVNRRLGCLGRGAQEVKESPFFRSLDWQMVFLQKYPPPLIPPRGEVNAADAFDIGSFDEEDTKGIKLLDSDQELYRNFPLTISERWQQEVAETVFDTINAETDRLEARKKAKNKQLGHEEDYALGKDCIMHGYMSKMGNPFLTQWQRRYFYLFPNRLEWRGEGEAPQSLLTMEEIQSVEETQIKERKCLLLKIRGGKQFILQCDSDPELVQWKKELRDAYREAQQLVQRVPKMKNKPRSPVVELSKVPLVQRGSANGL

[8] = target: Mitogen-activated protein kinase kinase kinase kinase 3 (Homo sapiens, UniProt Q8IVH8); test: Inhibition of MAP4K3 (unknown origin)
[9] = target: Serine/threonine-protein kinase Nek3 (Homo sapiens, UniProt P51956); test: Inhibition of NEK3 (unknown origin)
[10] = target: Serine/threonine-protein kinase NLK (Homo sapiens, UniProt Q9UBE8); test: Inhibition of NLK (unknown origin)
[11] = target: Serine/threonine-protein kinase pim-2 (Homo sapiens, UniProt Q9P1W9); test: Inhibition of PIM2 (unknown origin)
Sequence of Serine/threonine-protein kinase pim-2 (Q9P1W9 whole entry): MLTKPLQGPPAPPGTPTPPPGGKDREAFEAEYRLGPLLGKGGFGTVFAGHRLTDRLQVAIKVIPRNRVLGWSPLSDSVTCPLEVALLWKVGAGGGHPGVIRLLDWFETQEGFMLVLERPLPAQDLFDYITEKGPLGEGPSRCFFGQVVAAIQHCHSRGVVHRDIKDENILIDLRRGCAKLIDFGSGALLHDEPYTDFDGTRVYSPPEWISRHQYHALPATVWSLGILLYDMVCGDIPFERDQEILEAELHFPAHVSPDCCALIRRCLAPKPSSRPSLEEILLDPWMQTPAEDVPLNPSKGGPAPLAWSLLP

[12] = target: Tyrosine-protein kinase SYK (Homo sapiens, UniProt P43405); test: Inhibition of SYK (unknown origin)
[13] = target: Testis-specific serine/threonine-protein kinase 1 (Homo sapiens, UniProt Q9BXA7); test: Inhibition of TSSK1 (unknown origin)
Sequence of Testis-specific serine/threonine-protein kinase 1 (Q9BXA7 whole entry): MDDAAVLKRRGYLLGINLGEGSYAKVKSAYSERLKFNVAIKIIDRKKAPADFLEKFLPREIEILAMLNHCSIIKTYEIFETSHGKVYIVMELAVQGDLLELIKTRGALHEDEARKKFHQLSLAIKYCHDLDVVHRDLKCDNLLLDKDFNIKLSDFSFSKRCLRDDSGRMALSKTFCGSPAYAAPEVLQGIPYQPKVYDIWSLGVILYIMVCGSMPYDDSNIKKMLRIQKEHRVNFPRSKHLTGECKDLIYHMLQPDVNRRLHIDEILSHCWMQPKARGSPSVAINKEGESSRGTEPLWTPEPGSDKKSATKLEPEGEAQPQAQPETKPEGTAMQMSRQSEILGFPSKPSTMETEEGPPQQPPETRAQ

[14] = system: 537-mel; test: Antitumor activity against human 537-mel cells harboring PTEN null mutation xenografted in mouse assessed as tumor growth inhibition at 5 mg/kg, po; assay type: functional; conditions: read-out: TGI
Procedure, shortened: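 Mice carrying human tumor xenografts dosed orally once daily for 21 consecutive days. Tumor volume measured by calipers as (L×W×W)/2. %TGI = 100×[1 − AUC(treatment/day)/AUC(vehicle/day)], using the area under the fitted growth curve relative to vehicle.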

[15] = system: NCI-H460; test: Antitumor activity against human NCI-H460 cells harboring KRAS Q61H/PIK3CA E545K/LKB1 Q37/CDKN2A mutant xenografted in mouse assessed as tumor growth inhibition at 5 mg/kg, po; assay type: functional; conditions: read-out: TGI
Procedure, shortened: (§1)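 Human tumor xenografts in mice were dosed orally at the indicated mg/kg. Tumor volume was measured with calipers as (L×W×W)/2. %TGI = 100 × [1 − (AUC treatment/d)/(AUC vehicle/d)], using the area under the fitted tumor-growth curve per day for each dose group relative to vehicle.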

[16] = system: KP-4; test: Antitumor activity against human KP-4 cells harboring KRAS G12D mutant xenografted in mouse assessed as tumor growth inhibition at 5 mg/kg, po; assay type: functional; conditions: read-out: TGI
Procedure, shortened: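 Single-agent dose ranging in human tumor xenograft mice at 2.5, 5 or 10 mg/kg oral. Tumor volume was measured by caliper as (L×W×W)/2. %TGI = 100×[1 − AUC(treatment/d)/AUC(vehicle/d)] from the fitted growth curve per dose group, relative to vehicle.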

[17] = system: CWR22R; test: Antitumor activity against human 22Rv1 cells harboring PIK3CA Q546R/TP53 Q331R mutant xenografted in mouse assessed as tumor growth inhibition at 5 mg/kg, po; assay type: functional; conditions: read-out: TGI
[18] = system: NCI-H69; test: Antitumor activity against human NCI-H69 cells harboring RBI E748/PK3CA G106_R108/TP53 E171 mutant xenografted in mouse assessed as tumor growth inhibition at 10 mg/kg, po; assay type: functional; conditions: read-out: TGI; procedure, shortened: as §1
[19] = system: A2058; test: Antiproliferative activity against human A2058 cells assessed reduction in cell viability incubated for 4 days in presence of 4-(2-(1H-indazol-4-yl)-6-((4-(methylsulfonyl)piperazin-1-yl)methyl)thieno[3,2-d]pyrimidin-4-yl)morpholine by celltiter-glo assay; assay type: functional; conditions: time 4 day
Procedure, shortened: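 4-day CellTiter-Glo viability read-out on melanoma lines, cells exposed to increasing concentrations of each inhibitor alone and in combination.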

[20] = system: 888-mel; test: Inhibition of PI3K/MEK signaling pathway in human 888-mel cells assessed as decrease in ERK phosphorylation by incubated for 24 hrs by Western blot analysis; assay type: cell-based
[21] = system: A2058; test: Antitumor activity against human A2058 cells xenografted in mouse assessed as decrease in pS6 level at 5 mg/kg, po administered for 4 days and measured after 2 hrs in presence of 4-(2-(1H-indazol-4-yl)-6-((4-(methylsulfonyl)piperazin-1-yl)methyl)thieno[3,2-d]pyrimidin-4-yl)morpholine; assay type: functional, organism-based; conditions: time 98.0 hrs
[22] = system: A-375; test: Antitumor activity against human A-375 cells xenografted in mouse assessed as decrease in pS6 level at 5 mg/kg, po administered for 4 days and measured after 2 hrs in presence of 4-(2-(1H-indazol-4-yl)-6-((4-(methylsulfonyl)piperazin-1-yl)methyl)thieno[3,2-d]pyrimidin-4-yl)morpholine; assay type: functional, organism-based; conditions: time 98.0 hrs
[23] = system: A2058; test: Antitumor activity against human A2058 cells xenografted in mouse assessed as tumor growth inhibition at 6 mg/kg, po administered once a day for 21 days in presence of 4-(2-(1H-indazol-4-yl)-6-((4-(methylsulfonyl)piperazin-1-yl)methyl)thieno[3,2-d]pyrimidin-4-yl)morpholine; assay type: functional; conditions: A2058, 504 h, time 21 day, read-out: TGI
Procedure, shortened: (§2)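 Human tumor xenografts in mice. Drugs given orally, as single agents or combined with the PI3K inhibitor. Schedules were daily (QD) or every third day (Q3D) over 21 days. Tumor volume was measured by caliper as (L×W×W)/2. %TGI = 100×[1 − AUC(treatment/d)/AUC(vehicle/d)] from fitted growth curves, with group means. Tumor lysates were immunoblotted for pS6.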

[24] = system: A2058; test: Antitumor activity against human A2058 cells xenografted in mouse assessed as tumor growth inhibition at 15 mg/kg, po administered every third day for 21 days; assay type: functional; conditions: A2058, 504 h, time 21 day, read-out: TGI; procedure, shortened: as §2
[25] = system: DLD-1; test: Antitumor activity against human DLD-1 cells xenografted in mouse assessed as tumor growth inhibition at 10 mg/kg, po administered every third day for 21 days; assay type: functional; conditions: DLD-1, 504 h, time 21 day, read-out: TGI; procedure, shortened: as §2
[26] = system: NCI-H2122; test: Antitumor activity against human NCI-H2122 cells xenografted in mouse assessed as tumor growth inhibition at 15 mg/kg, po administered every third day for 21 days; assay type: functional; conditions: NCI-H2122, 504 h, time 21 day, read-out: TGI
Procedure, shortened: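 Dosing was oral, every third day (Q3D) across 21 days, with single agents or the MEK plus PI3K combination in NCI-H2122 xenograft mice. Tumor volume was calculated as (L×W×W)/2 from caliper measurements. %TGI was derived from fitted-curve AUC per day relative to vehicle, with body weight monitored.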

[27] = system: 888-mel; test: Inhibition of S6 phosphorylation in human 888-mel cells incubated for 24 hrs in presence of 4-(2-(1H-indazol-4-yl)-6-((4-(methylsulfonyl)piperazin-1-yl)methyl)thieno[3,2-d]pyrimidin-4-yl)morpholine by immunoblotting analysis; assay type: cell-based
[28] = system: A2058; test: Antitumor activity against human A2058 cells harboring BRAF V600E/PTEN deletion mutant xenografted in mouse assessed as suppression of AKT phosphorylation at 15 mg/kg, po administered every third day for 21 days and measured after 72 hrs post dose in presence of 4-(2-(1H-indazol-4-yl)-6-((4-(methylsulfonyl)piperazin-1-yl)methyl)thieno[3,2-d]pyrimidin-4-yl)morpholine by Western blot analysis; assay type: functional, organism-based; conditions: time 576.0 hrs

Sequence of ALK tyrosine kinase receptor (Q9UM73 whole entry): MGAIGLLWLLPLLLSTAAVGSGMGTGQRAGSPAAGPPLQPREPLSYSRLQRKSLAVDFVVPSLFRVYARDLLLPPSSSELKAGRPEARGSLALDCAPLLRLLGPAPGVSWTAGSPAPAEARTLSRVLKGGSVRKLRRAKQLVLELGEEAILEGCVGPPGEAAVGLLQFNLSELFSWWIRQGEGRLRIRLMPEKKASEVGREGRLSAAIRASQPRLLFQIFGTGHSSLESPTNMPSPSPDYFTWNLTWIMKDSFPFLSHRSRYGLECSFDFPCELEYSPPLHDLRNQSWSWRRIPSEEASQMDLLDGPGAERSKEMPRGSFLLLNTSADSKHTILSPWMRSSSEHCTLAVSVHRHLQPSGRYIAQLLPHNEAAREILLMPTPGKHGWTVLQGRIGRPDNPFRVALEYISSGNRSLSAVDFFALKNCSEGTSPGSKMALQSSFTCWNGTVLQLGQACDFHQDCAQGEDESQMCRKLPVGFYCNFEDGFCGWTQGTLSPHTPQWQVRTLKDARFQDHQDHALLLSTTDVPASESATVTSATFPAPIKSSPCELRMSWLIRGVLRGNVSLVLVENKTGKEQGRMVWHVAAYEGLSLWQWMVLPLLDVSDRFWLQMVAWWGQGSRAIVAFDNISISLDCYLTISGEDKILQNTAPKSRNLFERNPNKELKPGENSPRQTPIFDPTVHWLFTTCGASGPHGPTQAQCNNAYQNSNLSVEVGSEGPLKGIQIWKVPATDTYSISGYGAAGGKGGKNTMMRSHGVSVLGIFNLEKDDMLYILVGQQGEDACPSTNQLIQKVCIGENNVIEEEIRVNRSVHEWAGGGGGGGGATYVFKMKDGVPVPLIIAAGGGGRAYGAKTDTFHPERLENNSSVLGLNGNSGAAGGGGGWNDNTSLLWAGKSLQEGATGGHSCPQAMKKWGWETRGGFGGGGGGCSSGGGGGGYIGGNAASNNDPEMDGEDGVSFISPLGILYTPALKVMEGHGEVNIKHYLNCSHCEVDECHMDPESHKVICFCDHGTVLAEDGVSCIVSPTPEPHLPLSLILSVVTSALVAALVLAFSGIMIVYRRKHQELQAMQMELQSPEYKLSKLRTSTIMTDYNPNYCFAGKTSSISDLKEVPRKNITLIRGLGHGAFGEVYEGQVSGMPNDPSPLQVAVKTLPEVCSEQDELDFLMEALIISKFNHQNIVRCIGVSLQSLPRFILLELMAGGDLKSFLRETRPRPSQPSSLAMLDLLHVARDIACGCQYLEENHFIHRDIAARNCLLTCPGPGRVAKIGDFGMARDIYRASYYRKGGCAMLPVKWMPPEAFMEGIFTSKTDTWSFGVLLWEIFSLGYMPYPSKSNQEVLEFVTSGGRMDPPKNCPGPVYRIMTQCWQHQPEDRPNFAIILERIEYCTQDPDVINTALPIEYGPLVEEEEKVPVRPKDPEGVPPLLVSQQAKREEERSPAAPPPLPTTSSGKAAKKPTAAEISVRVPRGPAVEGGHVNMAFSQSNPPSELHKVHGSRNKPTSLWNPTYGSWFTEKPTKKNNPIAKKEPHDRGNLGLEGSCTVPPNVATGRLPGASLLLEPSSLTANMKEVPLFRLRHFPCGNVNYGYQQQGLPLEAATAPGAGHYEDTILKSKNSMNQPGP

**Q.** How did the pIC50 [1] turn out when `O=C(c1ccc(F)c(F)c1Nc1ccc(I)cc1F)N1CC(O)([C@@H]2CCCCN2)C1` [COBIMETINIB] was run?
**A.** < 5.00

**Q.** What about the pIC50 [2] of the same compound?
**A.** < 5.00

**Q.** What about the pIC50 [3] of the same compound?
**A.** < 5.00

**Q.** What about the pIC50 [4] of the same compound?
**A.** < 5.00

**Q.** And the pIC50 [5]?
**A.** < 5.00

**Q.** What about the pIC50 [6] of the same compound?
**A.** < 5.00

**Q.** What about the pIC50 [7] of the same compound?
**A.** < 5.00

**Q.** What about the pIC50 [8] of the same compound?
**A.** < 5.00

**Q.** What about the pIC50 [9] of the same compound?
**A.** < 5.00

**Q.** What about the pIC50 [10] of the same compound?
**A.** < 5.00

**Q.** What about the pIC50 [11] of the same compound?
**A.** < 5.00

**Q.** And the pIC50 [12]?
**A.** < 5.00

**Q.** And the pIC50 [13]?
**A.** < 5.00

**Q.** What about the inhibition in vivo at 5 mg/kg [14] of the same compound?
**A.** 94%

**Q.** What about the inhibition in vivo at 5 mg/kg [15] of the same compound?
**A.** 34.5%

**Q.** And the inhibition in vivo at 5 mg/kg [16]?
**A.** 69.5%

**Q.** And the inhibition in vivo at 5 mg/kg [17]?
**A.** 106%

**Q.** What about the inhibition in vivo at 10 mg/kg [18] of the same compound?
**A.** 38%

**Q.** What about the Activity [19] of the same compound?
**A.** 60%

**Q.** And the inhibition [20]?
**A.** Active

**Q.** And the Activity [21]?
**A.** Active

**Q.** And the Activity [22]?
**A.** Active

**Q.** And the inhibition in vivo at 6 mg/kg [23]?
**A.** 73%

**Q.** What about the inhibition in vivo at 15 mg/kg [24] of the same compound?
**A.** 41%

**Q.** What about the inhibition in vivo at 10 mg/kg [25] of the same compound?
**A.** 18%

**Q.** And the inhibition in vivo at 15 mg/kg [26]?
**A.** 71%

**Q.** And the inhibition [27]?
**A.** Active

**Q.** What about the Activity [28] of the same compound?
**A.** Active
